Results from ChEMBL document CHEMBL3627681, “Synthesis and biological evaluation of 1,3-diaryl pyrazole derivatives as potential antibacterial and anti-inflammatory agents” (2015).
Values after ≈ are worked out from the molar mass of the structure shown.

Experiments:
Mus musculus = assay: Antiinflammatory activity in mouse assessed as inhibition of xylene-induced ear edema at 50 mg/kg, ip administered 30 mins before xylene challenge relative to control; assay type: functional
Summary of the method: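 Mice received compound freshly dissolved in DMSO, 50 mg/kg ip at 0.05 mL/20 g body weight; vehicle controls got DMSO alone. After 30 min, 20 µL xylene was applied to the right ear. After a further 30 min, 7 mm plugs were cut from treated and untreated ears and edema taken as their weight difference. Result is % edema reduction versus vehicle controls.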

Staphylococcus aureus [1] = assay: Antibacterial activity against methicillin-resistant Staphylococcus aureus CCARM 3506 after 24 hrs by two-fold serial dilution method; assay type: functional; settings: CCARM 3506, 24 h
Summary of the method: (§1)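 Broth microdilution in Mueller-Hinton broth. Bacteria grown to mid-log phase, diluted 1000-fold, and inoculated at 10⁵ CFU/mL. Test compounds in DMSO, final DMSO not above 0.05%, final concentrations 64-0.5 µg/mL. Incubation 24 h at 37 °C, growth read as absorbance at 650 nm. MIC taken as the lowest concentration giving complete growth inhibition. Run three times.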

Staphylococcus aureus [2] = assay: Antibacterial activity against quinolone-resistant Staphylococcus aureus CCARM 3505 after 24 hrs by two-fold serial dilution method; assay type: functional; settings: CCARM 3505, 24 h; summary of the method: as §1
Staphylococcus aureus [3] = assay: Antibacterial activity against methicillin-resistant Staphylococcus aureus CCARM 3167 after 24 hrs by two-fold serial dilution method; assay type: functional; settings: CCARM 3167, 24 h; summary of the method: as §1
Staphylococcus aureus [4] = assay: Antibacterial activity against quinolone-resistant Staphylococcus aureus CCARM 3519 after 24 hrs by two-fold serial dilution method; assay type: functional; settings: CCARM 3519, 24 h; summary of the method: as §1
Candida albicans = assay: Antifungal activity against Candida albicans 7535 by two-fold serial dilution method; assay type: functional
Pseudomonas aeruginosa [5] = assay: Antibacterial activity against Pseudomonas aeruginosa 2742 after 24 hrs by two-fold serial dilution method; assay type: functional; settings: Pseudomonas aeruginosa, 2742, 24 h
Summary of the method: (§2)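 Broth microdilution in Mueller-Hinton broth over final concentrations of 64–0.5. Bacteria were grown to mid-log phase and diluted 1000-fold, then inoculated at 10⁵ CFU/mL. Compounds were dissolved in DMSO, with final DMSO at most 0.05%. Plates were incubated 24 h at 37 °C and growth read as absorbance at 650 nm. MIC is the concentration giving complete growth inhibition. Three independent runs.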

Escherichia coli [6] = assay: Antibacterial activity against Escherichia coli KCTC 1924 after 24 hrs by two-fold serial dilution method; assay type: functional; settings: KCTC 1924, 24 h; summary of the method: as §2
Streptococcus mutans = assay: Antibacterial activity against Streptococcus mutans 3065 after 24 hrs by two-fold serial dilution method; assay type: functional; settings: Streptococcus mutans, 3065, 24 h; summary of the method: as §2
Escherichia coli [7] = assay: Antibacterial activity against Escherichia coli CCARM 1356 after 24 hrs by two-fold serial dilution method; assay type: functional; settings: CCARM 1356, 24 h; summary of the method: as §2
Staphylococcus aureus [8] = assay: Antibacterial activity against Staphylococcus aureus RN4220 after 24 hrs by two-fold serial dilution method; assay type: functional; settings: RN4220, 24 h; summary of the method: as §1
Staphylococcus aureus [9] = assay: Antibacterial activity against Staphylococcus aureus 503 after 24 hrs by two-fold serial dilution method; assay type: functional; settings: Staphylococcus aureus, 503, 24 h; summary of the method: as §1
Pseudomonas aeruginosa [10] = assay: Antibacterial activity against Pseudomonas aeruginosa 2004 after 24 hrs by two-fold serial dilution method; assay type: functional; settings: Pseudomonas aeruginosa, 2004, 24 h; summary of the method: as §2
Salmonella typhimurium = assay: Antibacterial activity against Salmonella typhimurium 2421 after 24 hrs by two-fold serial dilution method; assay type: functional, Salmonella enterica subsp. enterica serovar Typhimurium; settings: Salmonella enterica, 2421, 24 h; summary of the method: as §2
Staphylococcus aureus [11] = assay: Antibacterial activity against Staphylococcus aureus 209 after 24 hrs by two-fold serial dilution method; assay type: functional; settings: Staphylococcus aureus, 209, 24 h; summary of the method: as §1

Structure (SMILES) | inhibition in vivo at 50 mg/kg (Mus musculus) [%] | MIC (Staphylococcus aureus [1]) [µg/mL] | MIC (Staphylococcus aureus [2]) [µg/mL] | MIC (Staphylococcus aureus [3]) [µg/mL] | MIC (Staphylococcus aureus [4]) [µg/mL] | MIC (Candida albicans) [µg/mL] | MIC (Pseudomonas aeruginosa [5]) [µg/mL] | MIC (Escherichia coli [6]) [µg/mL] | MIC (Streptococcus mutans) [µg/mL] | MIC (Escherichia coli [7]) [µg/mL] | MIC (Staphylococcus aureus [8]) [µg/mL] | MIC (Staphylococcus aureus [9]) [µg/mL] | MIC (Pseudomonas aeruginosa [10]) [µg/mL] | MIC (Salmonella typhimurium) [µg/mL] | MIC (Staphylococcus aureus [11]) [µg/mL]
CC(C)Cc1ccc(C(C)C(=O)O)cc1 (stereo not drawn) [IBUPROFEN] | 29.6 | – | – | – | – | – | – | – | – | – | – | – | – | – | –
CCn1cc(C(=O)O)c(=O)c2cc(F)c(N3CCNCC3)cc21 [NORFLOXACIN] | – | 4 (≈ 12.5 µM) | > 64 | 8 (≈ 25.1 µM) | > 64 | – | – | – | – | – | – | – | – | – | –
OC(Cn1cncn1)(Cn1cncn1)c1ccc(F)cc1F [FLUCONAZOLE] | – | – | – | – | – | 1 (≈ 3.27 µM) | – | – | – | – | – | – | – | – | –
N=C(N)N/N=C/c1cn(-c2ccccc2)nc1-c1ccc(F)cc1 | 61.4 | 8 (≈ 24.8 µM) | 16 (≈ 49.6 µM) | 8 (≈ 24.8 µM) | 16 (≈ 49.6 µM) | 8 (≈ 24.8 µM) | > 64 | 8 (≈ 24.8 µM) | > 64 | > 64 | 8 (≈ 24.8 µM) | 16 (≈ 49.6 µM) | > 64 | > 64 | 8 (≈ 24.8 µM)
N=C(N)N/N=C/c1cn(-c2ccc([N+](=O)[O-])cc2[N+](=O)[O-])nc1-c1ccccc1F | 87.2 | 4 (≈ 9.7 µM) | 8 (≈ 19.4 µM) | 8 (≈ 19.4 µM) | 8 (≈ 19.4 µM) | 4 (≈ 9.7 µM) | > 64 | 8 (≈ 19.4 µM) | 16 (≈ 38.8 µM) | 16 (≈ 38.8 µM) | 8 (≈ 19.4 µM) | 8 (≈ 19.4 µM) | > 64 | 16 (≈ 38.8 µM) | 8 (≈ 19.4 µM)
O=C(N/N=C/c1cn(-c2ccc([N+](=O)[O-])cc2[N+](=O)[O-])nc1-c1cccc(Br)c1)c1ccco1 | 25.3 | > 64 | > 64 | > 64 | > 64 | > 64 | > 64 | > 64 | > 64 | > 64 | > 64 | > 64 | > 64 | > 64 | > 64
COc1c(N2C[C@@H]3CCCN[C@@H]3C2)c(F)cc2c(=O)c(C(=O)O)cn(C3CC3)c12 [MOXIFLOXACIN] | – | – | – | – | 4 (≈ 9.96 µM) | 0.5 (≈ 1.25 µM) | – | – | 0.25 (≈ 0.623 µM) | 128 (≈ 319 µM) | 0.25 (≈ 0.623 µM) | 2 (≈ 4.98 µM) | 2 (≈ 4.98 µM) | 0.5 (≈ 1.25 µM) | –
COc1c(N2CCNC(C)C2)c(F)cc2c(=O)c(C(=O)O)cn(C3CC3)c12 (stereo not drawn) [GATIFLOXACIN] | – | 2 (≈ 5.33 µM) | 8 (≈ 21.3 µM) | 2 (≈ 5.33 µM) | 4 (≈ 10.7 µM) | 0.5 (≈ 1.33 µM) | 1 (≈ 2.66 µM) | 2 (≈ 5.33 µM) | 0.5 (≈ 1.33 µM) | 16 (≈ 42.6 µM) | 0.25 (≈ 0.666 µM) | 2 (≈ 5.33 µM) | 1 (≈ 2.66 µM) | 0.5 (≈ 1.33 µM) | 2 (≈ 5.33 µM)
Cc1ccc(-c2nn(-c3ccc([N+](=O)[O-])cc3[N+](=O)[O-])cc2/C=N/NC(=O)c2ccco2)cc1 | 36 | > 64 | > 64 | > 64 | > 64 | > 64 | > 64 | > 64 | > 64 | > 64 | > 64 | > 64 | > 64 | > 64 | > 64
N=C(N)N/N=C/c1cn(-c2ccc([N+](=O)[O-])cc2[N+](=O)[O-])nc1-c1ccccc1Br | 78.1 | 4 (≈ 8.45 µM) | 4 (≈ 8.45 µM) | 4 (≈ 8.45 µM) | 8 (≈ 16.9 µM) | 2 (≈ 4.23 µM) | > 64 | 4 (≈ 8.45 µM) | 16 (≈ 33.8 µM) | 16 (≈ 33.8 µM) | 4 (≈ 8.45 µM) | 4 (≈ 8.45 µM) | > 64 | 16 (≈ 33.8 µM) | 8 (≈ 16.9 µM)
CCC(C)n1ncn(-c2ccc(N3CCN(c4ccc(OCC5COC(Cn6cncn6)(c6ccc(Cl)cc6Cl)O5)cc4)CC3)cc2)c1=O (stereo not drawn) [ITRACONAZOLE] | – | – | – | – | – | 0.06 (≈ 0.085 µM) | – | – | – | – | – | – | – | – | –
N=C(N)N/N=C/c1cn(-c2ccc([N+](=O)[O-])cc2[N+](=O)[O-])nc1-c1ccccc1[N+](=O)[O-] | 58.3 | 8 (≈ 18.2 µM) | 16 (≈ 36.4 µM) | 16 (≈ 36.4 µM) | 32 (≈ 72.8 µM) | 8 (≈ 18.2 µM) | > 64 | 16 (≈ 36.4 µM) | 32 (≈ 72.8 µM) | 32 (≈ 72.8 µM) | 16 (≈ 36.4 µM) | 16 (≈ 36.4 µM) | > 64 | 32 (≈ 72.8 µM) | 32 (≈ 72.8 µM)
N=C(N)N/N=C/c1cn(-c2ccc([N+](=O)[O-])cc2[N+](=O)[O-])nc1-c1ccccc1 | 86.9 | 8 (≈ 20.3 µM) | 8 (≈ 20.3 µM) | 8 (≈ 20.3 µM) | 8 (≈ 20.3 µM) | 4 (≈ 10.1 µM) | > 64 | 8 (≈ 20.3 µM) | 16 (≈ 40.6 µM) | 16 (≈ 40.6 µM) | 8 (≈ 20.3 µM) | 8 (≈ 20.3 µM) | > 64 | 16 (≈ 40.6 µM) | 8 (≈ 20.3 µM)
Cc1onc(-c2ccccc2)c1C(=O)N[C@@H]1C(=O)N2[C@@H]1SC(C)(C)[C@@H]2C(=O)O [OXACILLIN] | – | > 64 | 1 (≈ 2.49 µM) | > 64 | 1 (≈ 2.49 µM) | – | – | – | – | – | – | – | – | – | –
O=C(N/N=C/c1cn(-c2ccc([N+](=O)[O-])cc2[N+](=O)[O-])nc1-c1ccccc1F)c1ccco1 | 28 | > 64 | > 64 | > 64 | > 64 | > 64 | > 64 | > 64 | > 64 | > 64 | > 64 | > 64 | > 64 | > 64 | > 64
